This is an account of results in the EternaBench riboswitch data.

The subject of the data set is MS2 coat protein. In words: apparent Kd, MS2 coat protein; higher = weaker binding; RNA-MaP array; FMN 200 µM where present. In a few lines: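 Two titrations, one without ligand and one with constant ligand, were run with SNAP-549-labelled MS2 coat protein from 0.7 or 1.5 nM, doubling to 3 µM. The targets were designs transcribed by stalled E. coli RNA polymerase on Illumina sequencing-chip clusters, in 100 mM Tris-HCl pH 7.5, 80 mM KCl, 4 mM MgCl2, BSA, DTT, yeast tRNA and Tween-20. The apparent Kd is the median of filtered per-cluster binding-curve fits, with green signal normalised to red-channel RNA signal and control-cluster median Fmax.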

[1] abbreviates: designed as: OFF switch for flavin mononucleotide, no ligand.
[2] abbreviates: ligand present: flavin mononucleotide, designed as: OFF switch for flavin mononucleotide.
[3] abbreviates: designed as: ON switch for flavin mononucleotide, no ligand.
Where [4] appears, read: ligand present: flavin mononucleotide, designed as: ON switch for flavin mononucleotide.

One may read the apparent Kd as a dissociation constant that holds for the conditions of the assay. With “CAGAAGUCAGGAUAUGCUGCUCGUCACUUGCGUGAUGAGUAGCAGAAGGGACAUGAGGAUCACCCAUGUAAAGA”, the “apparent Kd” value under setting [1] was determined as 63.1 nM and the “apparent Kd” value under setting [2] was 113 nM. For “GGAGCAUAUCAAUACAUGAGGAUCACCCAUGUCGAAUGAUAUGAGGAUAUGCAUCGGAAAACGAUGUAGAAGGCAUAGUGCUCC”, the “apparent Kd” value by setting is: under setting [3], 9.14 nM; under setting [4], 5.58 nM. On the same counts, the results for “UAUAUAUAAUAUAUUAACAUGAGGAUCACCCAUGUCGCUAGACAGGAUAUAUUUAAUAUUAUAAAGUAGAAGGGUCAUAUAAUU” are 50.5 nM and 64.8 nM. With “GCGAGUACGAGAGGAUAUUGACAUGAGGAUCACCCAUGUAUUUGGGAGUGUUCACUGAAUUCUUACGAGAAGGCUCGUACACGC”, the “apparent Kd” value under setting [1] turned out to be 244 nM and the “apparent Kd” value under setting [2] came to 252 nM.

With “AAGGAGUGAGGAUAUACAUGAGGAUCACCCAUGUUGAUGGAAACGUCAGAGAAAGAAGGUAGAAGGCACAAGAA”, the “apparent Kd” value turned out to be 56.7 nM under setting [1] and 58.5 nM under setting [2]. For “AACGCUAGACUAGGAUAUCGUUUACAUGAGGAUCACCCAUGUAAAGGGUAUUGUCGUCAUACGAACGAGAAGGAGUCGGUAAAU”, in that order: 10.4 nM and 26.5 nM.

“AAUAAACUCACAGGAUAUAGCAGAUGUCGCGUGAACUUACAGGCGACGAGGCUAGAAGGGUGACCACAUGAGGAUCACCCAUGU”: the “apparent Kd” value runs as follows: under setting [3], 738 nM; under setting [4], 103 nM.

With “CAGUACUGAGGAUAUACAUGAGGAUCACCCAUGUGAAAAAGCUACGAAAGUAGCAAAUGUAGAAGGCAGUACUG”, the “apparent Kd” value reads like this: under setting [1], 34.3 nM; under setting [2], 254 nM. For “GCAGAGCUAGGAUAUGCUGGGCUGCAGUAAAAUGGUCACUCACAUGAGGAUCACCCAUGUAGAAGGAGCAGUGU”, in that order: 26.5 nM and 40 nM.

Take “ACAUGAGGAUCACCCAUGUAUUUGUAGGAUAUACUCUAUUGUUUAUUACUCUAGUUAAAAUGUUUGUAGAAGGACAUUACAUGA”: the “apparent Kd” value under setting [1] was 6.81 nM and the “apparent Kd” value under setting [2] worked out at 7.38 nM. On the same counts, the results for “GACGCUAAAGGAUAUACAUGAGGAUCACCCAUGUUGAGGAAGGUUAGAUGAGGAGUAAGUAGAAGGUUAGGCGA” are 38 nM and 35.6 nM. For “AUUUAUGUCAUAGGAUAUAUAAAUAAAUUUAUAACAUGAGGAUCACCCAUGUACUUUGGUAUGAGGUAGAAGGAUGAUAAGAAU”, the “apparent Kd” value was 49.6 nM under setting [3] and 31.9 nM under setting [4]. Consider “ACUUAAAUACCCAAAAGUCGGGCGGAGGAUAUGGAGCUUCCACCACAUGAGGAUCACCCAUGUCUUCAGAAGGCCGCCCUUGGA”, for which the “apparent Kd” value under setting [4] is 11.2 nM. For the sequence “AAUUGACAUGAGGAUCACCCAUGUCCACCAAACGGAGGAUAUUGGGCGGCAAAACGUUGUUAAGAAGGCCGAAAUU”, the “apparent Kd” value under setting [3] is 34.1 nM and the “apparent Kd” value under setting [4] worked out at 88.3 nM.

Take “AGUAGACAAGGAUAUACAUGAGGAUCACCCAUGUGUGAAGGCCAGGAGGCUCCUCCCUGUAGAAGGUGUCGAGU”: the “apparent Kd” value worked out at 104 nM under setting [1] and 293 nM under setting [2]. For the sequence “GUGCCUUGGGAGAAGGUUACUAGCAAAGCUAUUAAAGGAUAUUCAUACCGGAAACGGACAUGAGGAUCACCCAUGUGGCACAAA”, the “apparent Kd” value amounted to 1120 nM under setting [3] and 118 nM under setting [4]. In the case of “GCGAUGUUAGGAUAUACAUGAGGAUCACCCAUGUUCAGACUGAGCCUAGAGCGUCUAUGUAGAAGGGACUCGCA”, the “apparent Kd” value is, setting by setting: under setting [1], 27.2 nM; under setting [2], 43.1 nM.

As for “GCUGCAUGCAGAGGAUAUGACACAUGAGGAUCACCCAUGUAAUAAAUGAGAUUUUCGAAUGUAUCUCAGAAGGCUGCAUGCAGC”, the “apparent Kd” value is, setting by setting: under setting [1], 16.6 nM; under setting [2], 89.4 nM. On the same counts, the results for “GAGACAUGUGAGAAGGCGCCACACGCGAGUGGGCGAGGAUAUCACAUGAGGAUCACCCAUGUUAGCCCUCGACCGCGACGCGGG” are 10.1 nM and 47.3 nM. For the sequence “CCGCAAAAGGAGGAUAUCGUAUCGGAUACGAUACGAGAAGGCUUUACAUGAGGAUCACCCAUGUGUCCUAGCGG”, the “apparent Kd” value was determined as 13.7 nM under setting [1] and 19.2 nM under setting [2]. Take “GUGCACAUUCGAGGAUAUCGGAGAGGAGUCCUUCGAGAAGGCGAUUCGUGCUGUGUUAUUCUGGACAUGAGGAUCACCCAUGUG”: the “apparent Kd” value turned out to be 50.8 nM under setting [3] and 27.8 nM under setting [4]. On the same counts, the results for “AAUUGGAUGCAGAAGGCAUGGACGACUCGUCACAUUAACAUGAGGAUCACCCAUGUGAAAACACAUGAGGAUAUGCAUCCUAAA” are 17.5 nM and 6.41 nM. On the same counts, the results for “AUGGACGUCGUAGGAUAUGUAGGAUUCUCGUACAUGAGGAUCACCCAUGUUGACGUCAAGGUCGGACAGAAGGGCGGUGUCUAU” are 584 nM and 65.4 nM.
